Vif imaging: inhibitors of HIV Vif | HEK293T cells, Vif self-association by quenched fluorescence, imaging, 24 h | inhibition, % at 7.49 µM | actives 0.35% (n = 340,000) | AID 602346; in the data active means inhibition above about 50%, passing the limit was not always enough
SR-BI HDL uptake: mouse SR-BI HDL lipid transfer inhibition | Q61009 | ldlA[mSR-BI] CHO cells, DiI-HDL uptake fluorescence, 3 h | inhibition, % at 12.5 µM | actives 0.96% (n = 320,000);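 active means mean replicate inhibition of at least 70% and a set share of replicates each scoring 70 or more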;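 further: 0% = median of neutral control wells and 100% = median of positive control wells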
Target sequence (Q61009 whole entry, looked up): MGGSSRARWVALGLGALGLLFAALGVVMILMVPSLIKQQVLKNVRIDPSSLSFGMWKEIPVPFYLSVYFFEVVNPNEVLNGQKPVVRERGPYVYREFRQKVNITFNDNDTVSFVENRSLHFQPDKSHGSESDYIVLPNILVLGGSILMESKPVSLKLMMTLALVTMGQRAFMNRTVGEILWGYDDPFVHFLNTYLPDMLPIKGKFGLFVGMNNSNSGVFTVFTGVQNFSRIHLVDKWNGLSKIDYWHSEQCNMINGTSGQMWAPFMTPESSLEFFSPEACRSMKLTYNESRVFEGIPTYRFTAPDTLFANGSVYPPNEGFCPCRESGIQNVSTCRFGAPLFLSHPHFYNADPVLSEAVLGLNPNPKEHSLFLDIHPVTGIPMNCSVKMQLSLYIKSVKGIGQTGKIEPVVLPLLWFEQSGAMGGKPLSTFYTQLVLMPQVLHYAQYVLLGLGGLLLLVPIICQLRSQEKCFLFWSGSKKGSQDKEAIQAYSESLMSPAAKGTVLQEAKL
Bfl-1 A1 inh: inhibitors of the anti-apoptotic protein A1, read as caspase activation. actives 0.066% (n = 330,000). caspase activation, % (test concentration not listed). MEF A1-2A-BIM cells, Caspase-Glo 3/7 luminescence, 3 h; percent of clofoctol response, vehicle zero;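 active means over half of replicate activation scores above 10%, or exactly half above 10 with the replicate mean above 10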
SR-BI uptake up: SR-BI HDL lipid transfer activation | actives 0.096% (n = 320,000) | CHO ldlA[mSR-BI] cells, DiI-HDL uptake fluorescence, 3 h; 100 = double the neutral-control signal | activation, % at 12.5 µM;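 active means mean replicate activation of at least 60% and every replicate at or above 60%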;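 further: 0% = median plate neutral-control signal and 100% = twice that signal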
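material = CHO ldlA[mSR-BI] cells | medium = Ham's F12 with 0.5% BSA, HEPES 25 mM, pH 7.4 | reagent = fluorescent DiI-HDL, 10 µg/mL final | compound dosing = single-point compound dose | incubation = 3 h, 37 °C | measured by = bottom-read fluorescence, 550/595 nm | measure = HDL uptake via cellular fluorescence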
TAG inh: triacylglycerol accumulation inhibition | H9c2 cells, Nile Red lipid (TAG) fluorescence; cells loaded with 200 µM oleic acid | inhibition, % at 12.5 µM | actives 0.66% (n = 230,000);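 active means pattern-corrected inhibition of lipid staining of at least 50% with the nuclear-stain viability signal not falling by more than 50%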;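 further: 0% = DMSO wells and 100% = triacsin C control wells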
Starred values were filed as active, the others as inactive; i = inactive; ? = inconclusive; / = no result shown. Only some compounds are listed: those with a hit (about 1.6% of all), similar ones and a draw of the others.

SMILES | Vif imaging | SR-BI HDL uptake | Bfl-1 A1 inh | SR-BI uptake up | TAG inh
CCN(CC(=O)Nc1cc(OC)ccc1OC)Cc1nc2ccccc2c(=O)[nH]1 | -6 | -18 | 0 | 18 | 17
CCS(=O)(=O)C1=NN2C(=N)/C(=C\c3ccc(SCc4ccco4)o3)C(=O)N=C2S1 | 2 | -91 | / | ? | 14
COc1cc(NC(=O)c2ccccc2)c(OC)cc1NC(=O)CN1C(=O)NC2(CCCCC2)C1=O | / | 77* | 1 | -77 | 4
Cc1ccc(C2(c3ccc(C)cc3)CC2C(=O)Nc2ccc([N+](=O)[O-])cc2O)cc1 (configuration not stated) | -21 | 32 | 27* | -32 | /
CN(C)CCn1c2ccccc2c2nc3ccc([N+](=O)[O-])cc3cc21 | 0 | / | -1 | / | 56*
CCN1C/C(=C\c2cccc([N+](=O)[O-])c2)C(=O)/C(=C/c2cccc([N+](=O)[O-])c2)C1 | 70* | 40 | / | -40 | /
O=C(NC(=S)NCc1ccccc1)c1ccccc1 | 0 | -65 | 1 | 65* | -19
COc1ccc(C2CC(c3c(O)cc(C)oc3=O)=NCCS2)c(OC)c1 (configuration not stated) | ? | 78* | 3 | -30 | 43
COc1ccc(/C=N/n2c(-c3ccc(C)cc3)n[nH]c2=S)cc1OC | 99* | 36 | 0 | -36 | -3
COc1cc(CNCc2ccccc2)c(Br)cc1OC1CCCC1 | 75* | 7 | 0 | -7 | -23
Cc1ccc(N=Nc2ccc(O)c3ncccc23)cc1C | 1 | 5 | -4 | -5 | /
CCOc1ccccc1NC(=O)c1cc(Cl)ccc1NC(=O)c1ccco1 | / | 81* | 1 | -81 | /
Cc1cc(-c2nnc(SCC(=O)Nc3cccc(F)c3)n2N)n[nH]1 | -5 | -6 | 0 | 6 | /
CS(=O)(=O)c1cccc(NC(=O)c2ccc(Cl)c(Cl)c2)c1 | -10 | 83* | 0 | -83 | -3
COCCCNC(=O)c1ccc(Cn2c(=O)c3ccccc3n(CC(=O)NCCc3ccc(OC)c(OC)c3)c2=O)cc1 | 1 | 81* | 0 | -81 | -2
CC(=O)Nc1nc2nc(-c3ccccc3)cc(-c3ccccc3)n2n1 | / | 2 | 1 | -2 | 20
C/C(=N\NC(=O)c1cccc(N/N=C(\C)c2ccccc2)c1)c1ccccc1 | / | 79* | -3 | -79 | /
COc1ccc(CCN2CC(C(=O)NCc3nc(C)c(C)s3)CCC2=O)cc1 (configuration not stated) | 2 | 0 | -1 | 0 | 7
COc1cc(C(=O)NCC2CCCO2)ccc1OCc1ccc(Cl)cc1Cl (configuration not stated) | -10 | 79* | 0 | -79 | 2
O=C(Cc1cccc(NC(=O)C2CCCN(C(=O)C3CCC3)C2)c1)Nc1cccc(C(=O)N2CCCC2)c1 (configuration not stated) | -6 | 56 | 0 | -56 | 4
O=C1C(Nc2ccccc2)=C(N2CCCCC2)C(=O)c2ccccc21 | 25 | -14 | -1 | 14 | 31
COc1cc(OC)c2c(-c3ccccc3)cc(=O)oc2c1C(CC(=O)N1CCCC1)c1ccc2c(c1)OCO2 (configuration not stated) | -1 | -4 | 1 | 4 | 7
COc1cc(NC(=O)c2ccc(Cl)cc2)c(OC)cc1Cl | -6 | 74* | 1 | -74 | /
Cc1cc(N(C)C(=O)c2ccc3c(c2)S(=O)(=O)c2cc(Cl)ccc2C3=O)c(C(F)(F)F)o1 | -15 | 74* | -1 | -74 | 1
Cn1ccnc1SCC(=O)Nc1ccc(Cl)cn1 | -1 | -13 | 0 | 13 | 4
SMILES | Vif imaging | SR-BI HDL uptake | Bfl-1 A1 inh | SR-BI uptake up | TAG inh
Cc1ccccc1C(=O)N/N=C/c1ccc([N+](=O)[O-])s1 | -7 | -4 | 0 | 4 | /
COc1ccc(-c2[nH]c(-c3ccc(Cl)cc3)nc2SCC(=O)Nc2nccs2)cc1 | / | 83* | 0 | -83 | 14
Cn1cnc([N+](=O)[O-])c1S(=O)(=O)Oc1ccccc1 | -3 | -5 | / | 5 | 15
COc1cc(NC(=O)c2ccccc2Cl)ccc1NC(=O)c1ccco1 | -25 | 81* | 0 | -81 | 4
COc1ccccc1NCc1cc(=O)oc2c(C)c(O)ccc12 | -10 | 73* | -1 | -73 | /
CC(C)(C)OC(=O)COc1ccc(/C=N/NC(=O)CN2CCCCC2)cc1 | -10 | 13 | / | -13 | /
COc1ccc(OC)c(S(=O)(=O)Nc2ccc3[nH]c(=O)[nH]c3c2)c1 | -7 | -26 | 1 | 26 | /
COc1ccc(-c2csc(NC(=S)NC(=O)/C=C/c3ccco3)n2)cc1OC | / | 76* | 1 | -76 | /
O=C(Nc1cccc(NC(=O)c2ccco2)c1)c1ccc([N+](=O)[O-])cc1 | -1 | 82* | -1 | -82 | 12
Cc1cc(C)cc(-n2ncc3c2CCCC3NC(=O)CN2CCCCC2=O)c1 (configuration not stated) | 20 | 28 | 1 | -28 | 17
COC(=O)c1cccc(NC(=O)COc2cccc([N+](=O)[O-])c2)c1 | / | -12 | 0 | 12 | /
COc1cc(Cl)cc(/C=C/c2ccc3ccccc3n2)c1OC(C)=O | 6 | 80* | 0 | -80 | /
O=C(N/N=C/c1ccc(F)cc1)c1sccc1OCc1ccc(F)cc1 | / | 38 | -1 | -38 | -7
COc1ccccc1Nc1ccc(N)cc1 | 5 | 84* | 0 | -84 | 28
O=C(NCCNC(=O)c1ccccc1Br)c1cccnc1 | -5 | -13 | 0 | 13 | /
CCOc1ccccc1NC(=O)Nc1ccsc1C(=O)OC | -10 | 79* | 0 | -79 | -3
CC(C)(C)c1csc(Sc2ncccc2[N+](=O)[O-])n1 | 8 | 16 | 0 | -16 | -2
O=C(CSc1nn(-c2ccc(F)cc2)c(=S)s1)N1CCN(C(=O)c2ccco2)CC1 | 9 | 69 | / | -69 | /
O=C(Nc1ccc(Cl)c(Cl)c1)c1ccc(Cl)c(Cl)c1 | -6 | 67 | 1 | -67 | /
COc1ccc(S(=O)(=O)N(C)C[C@H]2Oc3ccc(NS(=O)(=O)c4cn(C)cn4)cc3C(=O)N([C@H](C)CO)C[C@@H]2C)cc1 | -4 | 15 | / | -15 | 4
Cn1cnc([N+](=O)[O-])c1S(=O)(=O)c1cccc(Cl)c1 | -3 | -10 | 7.8* | 10 | 42
COc1ccc(C(C#N)N2N=C(c3ccccc3)CC2c2ccccc2)cc1OC (configuration not stated) | 1 | 1 | 2 | -1 | -20
Cc1cccc(OCc2n(CC(=O)OC3CC(C)CCC3C(C)C)c3ccccc3[n+]2C)c1 (configuration not stated) | -6 | -11 | 1 | 11 | 98*
COCCNC(=O)C1(C)CCCN(C(=O)c2cc(OC)c(OC)c(OC)c2)C1 (configuration not stated) | 1 | / | / | / | -12
Cc1ccccc1C(=O)Nc1cccc(C(=O)N/N=C/c2cc(Cl)cc([N+](=O)[O-])c2O)c1 | 2 | 102* | -1 | -102 | 12
CCC(C)NC(=O)CC(C)C (configuration not stated) | 3 | 9 | 1 | -9 | 4
CCOC(=O)C1=NN(C(=O)c2ccccc2)C(O)(c2ccc(C)cc2)C1 (configuration not stated) | -1 | 7 | 0 | -7 | -7
